ChEMBL document CHEMBL1134776, “Novel azo derivatives as prodrugs of 5-aminosalicylic acid and amino derivatives with potent platelet activating factor antagonist activity” (J Med Chem, 2001)

Experiments:
Format in all cases: functional
[1] = species: Oryctolagus cuniculus; assay: Concentration required to inhibit PAF-induced maximum aggregation by 50%
Outline: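 Platelet-rich plasma was prepared by centrifuging blood at 250 g for 10 min at 4 °C, then diluted with platelet-poor plasma (3000g, 10 min) to 3.5 × 10^5 platelets/mm3. Aggregation was induced with C18-PAF (1.5 × 10^-8 M) and read in an aggregometer as maximum aggregation. IC50 came from linear regression of one curve with ≥4 points (15–85% inhibition), each point the mean of 1–3 experiments.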

[2] = species: Rattus norvegicus; assay: Dose required to reduce the lowering of the arterial blood pressure caused by PAF by 50 %.; conditions: read-out: ID50 (the source's name)
Outline: (§1)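 Male Sprague-Dawley rats (180–220 g) were anesthetized with pentobarbital (50 mg/kg ip), and blood pressure was recorded from the left carotid artery. Compound in saline (1 mL/kg) was given iv via a femoral vein 3 min before PAF (0.5 µg/kg iv). ID50 came from linear regression of one curve with ≥4 doses (15–85% inhibition), each point the mean of ≥2 experiments.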

[3] = tested on: Rattus norvegicus; assay: Dose required to reduce the lowering of the arterial blood pressure caused by PAF by 50 % in rats intravenously; conditions: iv, read-out: ID50 (the source's name); outline: as §1
[4] = species: Rattus norvegicus; assay: Damage to the colon observed after 48 hr after colitis induction in rats
Outline: (§2)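 Female Wistar rats (180–220 g) were fasted overnight and given 30 mg TNBS in 0.25 mL 50% ethanol intrarectally by cannula inserted 8 cm, under anesthesia. Compounds were dosed orally in 1% methylcellulose for 5 days before induction and 24 h after. Colons were removed at 48 h and blind-scored 0–10 for macroscopic damage. Diarrhea was analyzed by χ2, means by ANOVA, and scores by Mann–Whitney.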

[5] = species: Rattus norvegicus; assay: Effect of compound on myeloperoxidase activity was evaluated in rat; outline: as §2
[6] = species: Rattus norvegicus; assay: Effect of compound on LTB4 production was measured in rat; outline: as §2
[7] = species: Rattus norvegicus; assay: Colonic weight was measured in rats; outline: as §2
[8] = species: Rattus norvegicus; assay: % of rats exhibiting diarrhea; outline: as §2

Row | SMILES | IC50 [1] [nM] | ED50 [2] [mg/kg] | also measured
1 | CCOC(=O)N(CC(=O)N1CCC(Cn2c(C)nc3cnccc32)CC1)c1ccc(N)cc1 | 250 | – | –
2 | Cc1nc2cnccc2n1CC1CCN(C(=O)CC(Nc2ccc(N)cc2)c2ccccc2)CC1 (stereo unspecified) | 29 | 0.11 | –
3 | Cc1nc2cnccc2n1CC1CCN(C(=O)/C=C(\c2ccccc2)c2ccc(N)cc2)CC1 | 5 | 0.01 | –
4 | CCOC(=O)C(CC(=O)N1CCC(Cn2c(C)nc3cnccc32)CC1)c1ccc(N)cc1 (stereo unspecified) | 74 | 0.56 | –
5 | Cc1nc2cnccc2n1CC1CCN(C(=O)CC(C)(C)c2ccc(/N=N\c3ccc(O)c(C(=O)O)c3)cc2)CC1 | 1600 | 0.11 | –
6 | Cc1nc2cnccc2n1CC1CCN(C(=O)CN(c2ccccc2)S(=O)(=O)c2ccc(/N=N\c3ccc(O)c(C(=O)O)c3)cc2)CC1 | 4010 | 0.19 | –
7 | Cc1nc2cnccc2n1CC1CCN(C(=O)CN(C)C(=O)c2ccc(N)cc2)CC1 | 1270 | – | –
8 | CCOC(=O)NC(CC(=O)N1CCC(Cn2c(C)nc3cnccc32)CC1)c1ccc(N)cc1 (stereo unspecified) | 270 | 0.13 | –
9 | CCOC[C@H](CC(C)C)N(Cc1ccc(N)cc1)S(=O)(=O)c1ccc(Cn2c(C)nc3cnccc32)cc1 | 16 | – | –
10 | Cc1nc2cnccc2n1CC1CCN(C(=O)CC(C)c2ccc(N)cc2)CC1 (stereo unspecified) | 11 | 0.24 | –
11 | CCOC[C@H](CC(C)C)N(C(=O)c1ccc(N)cc1)S(=O)(=O)c1ccc(Cn2c(C)nc3cnccc32)cc1 | 1280 | – | ED50 [3]: 0.3 mg/kg
12 | Cc1nc2cnccc2n1Cc1ccc(S(=O)(=O)N(C)[C@@H](CC(C)C)C(=O)NCc2cccc(N)c2)cc1 | 250 | – | ED50 [3]: 0.28 mg/kg
13 | Cc1nc2cnccc2n1CC1CCN(C(=O)/C=C/c2ccc(N)cc2)CC1 | 1200 | 1.23 | –
14 | Cc1nc2cnccc2n1CC1CCN(C(=O)CC(NC(=O)c2ccc(N)cc2)c2ccccc2)CC1 (stereo unspecified) | 2200 | 0.19 | –
15 | C/C(=C\C(=O)N1CCC(Cn2c(C)nc3cnccc32)CC1)c1ccc(N)cc1 | 60 | 0.17 | –
16 | CCOC(=O)[C@H](CC(C)C)N(C(=O)c1ccc(N)cc1)S(=O)(=O)c1ccc(Cn2c(C)nc3cnccc32)cc1 | 30 | – | –
17 | Cc1nc2cnccc2n1CC1CCN(C(=O)/C=C(/c2ccccc2)c2cccc(N)c2)CC1 | 190 | – | –
18 | CCOC(=O)[C@H](CC(C)C)N(Cc1cccc(N)c1)S(=O)(=O)c1ccc(Cn2c(C)nc3cnccc32)cc1 | 17 | 0.043 | –
19 | Cc1nc2cnccc2n1CC1CCN(C(=O)NC(C)c2ccc(N)cc2)CC1 (stereo unspecified) | 1600 | – | –
20 | O=C(O)c1cc(/N=N/c2ccc(S(=O)(=O)Nc3ccccn3)cc2)ccc1O [SULFASALAZINE] | > 200000 | – | Damage score [4]: 8 0-10; Activity [5]: 683.3 U (g of tissue)-1; Colonic weight [7]: 154.4 mg/cm; Animals [8]: 62.5%

Continued, in another order:

Row | IC50 [1] [nM] | SMILES | ED50 [2] [mg/kg] | also measured
21 | 1550 | Cc1nc2cnccc2n1CC1CCN(C(=O)NCc2ccc(N)cc2)CC1 | 2.42 | –
22 | 8 | Cc1nc2cnccc2n1CC1CCN(C(=O)/C=C(/c2ccccc2)c2ccc(N)cc2)CC1 | 0.029 | –
23 | 120 | Cc1nc2cnccc2n1Cc1ccc(S(=O)(=O)N[C@@H](CC(C)C)C(=O)NCc2ccc(N)cc2)cc1 | – | ED50 [3]: 0.075 mg/kg
24 | 1470 | CCOC(=O)[C@H](CC(C)C)N(C(=O)c1ccc(/N=N\c2ccc(O)c(C(=O)O)c2)cc1)S(=O)(=O)c1ccc(Cn2c(C)nc3cnccc32)cc1 | 0.47 | –
25 | 300 | Cc1nc2cnccc2n1Cc1ccc(S(=O)(=O)N(C)c2cccc(N)c2)cc1 | – | ED50 [3]: 0.22 mg/kg
26 | 4100 | Cc1nc2cnccc2n1CC1CCN(C(=O)/C=C(/c2ccccc2)c2ccc(/N=N\c3ccc(O)c(C(=O)O)c3)cc2)CC1 | 2.81 | Damage score [4]: <7.5 0-10; Activity [5]: <445.9 U (g of tissue)-1; Production [6]: <4.5 ng (g of tissue)-1; Colonic weight [7]: <149.6 mg/cm; Animals [8]: <25%
27 | 490 | CCOC(=O)[C@H](CC(C)C)N(Cc1ccc(/N=N\c2ccc(O)c(C(=O)O)c2)cc1)S(=O)(=O)c1ccc(Cn2c(C)nc3cnccc32)cc1 | 1.31 | –
28 | 430 | Cc1nc2cnccc2n1CC1CCN(C(=O)C(C)c2ccc(N)cc2)CC1 (stereo unspecified) | 1.47 | –
29 | 12 | CCOC(=O)[C@H](CC(C)C)N(Cc1ccc(N)cc1)S(=O)(=O)c1ccc(Cn2c(C)nc3cnccc32)cc1 | – | –
30 | 610 | Cc1nc2cnccc2n1CC1CCN(C(=O)CN(CC(C)C)S(=O)(=O)c2ccc(N)cc2)CC1 | – | ED50 [3]: 0.029 mg/kg
31 | 75 | Cc1nc2cnccc2n1CC1CCN(C(=O)CN(c2ccccc2)S(=O)(=O)c2ccc(N)cc2)CC1 | – | –
32 | 400 | CCOC[C@H](CC(C)C)N(Cc1ccc(/N=N\c2ccc(O)c(C(=O)O)c2)cc1)S(=O)(=O)c1ccc(Cn2c(C)nc3cnccc32)cc1 | 2.51 | –
33 | 740 | CCOC(=O)[C@H](Cc1ccc(N)cc1)NS(=O)(=O)c1ccc(Cn2c(C)nc3cnccc32)cc1 | – | ED50 [3]: 0.19 mg/kg
34 | 7300 | Cc1nc2cnccc2n1CC1CCN(C(=O)/C=C(\c2ccccc2)c2ccc(/N=N\c3ccc(O)c(C(=O)O)c3)cc2)CC1 | – | –
35 | 19 | Cc1nc2cnccc2n1CC1CCN(C(=O)CC(C)(C)c2ccc(N)cc2)CC1 | – | –
36 | 32 | CCOC(=O)[C@H](Cc1ccc(N)cc1)NC(=O)N1CCC(Cn2c(C)nc3cnccc32)CC1 | 1.13 | –
37 | > 200000 | O=C(O)CCNC(=O)c1ccc(/N=N/c2ccc(O)c(C(=O)O)c2)cc1 [BALSALAZIDE] | – | –
